# Data as given in ChEMBL document CHEMBL1944565, “Exploration of α-aminophosphonate N-derivatives as novel, potent and selective inhibitors of protein tyrosine phosphatases” (Eur J Med Chem, 2012).
# Calls of active or inactive are those of the source. The calls are words filed in the database; no cut-off is given here.
# Key:
# [1] = target: T1, Tyrosine-protein phosphatase non-receptor type 1 (Homo sapiens, UniProt P18031); assay: Inhibition of human PTP1B using p-nitrophenol phosphate as substrate incubated for 35 mins prior to substrate addition measured after 30 mins by spectrophotometry
# T1 sequence (P18031 whole entry): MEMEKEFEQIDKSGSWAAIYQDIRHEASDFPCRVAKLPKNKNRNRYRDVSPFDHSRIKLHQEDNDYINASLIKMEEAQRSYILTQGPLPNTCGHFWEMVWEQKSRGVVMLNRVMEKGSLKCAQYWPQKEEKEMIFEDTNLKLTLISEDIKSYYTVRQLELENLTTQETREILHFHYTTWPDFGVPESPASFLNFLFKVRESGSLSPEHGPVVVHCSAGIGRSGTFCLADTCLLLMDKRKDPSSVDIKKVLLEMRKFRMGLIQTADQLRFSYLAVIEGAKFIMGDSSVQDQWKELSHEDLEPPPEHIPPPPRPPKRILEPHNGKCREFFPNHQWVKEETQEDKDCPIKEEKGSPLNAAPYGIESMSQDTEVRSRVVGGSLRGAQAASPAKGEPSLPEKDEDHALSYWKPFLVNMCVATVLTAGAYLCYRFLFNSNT
# Summary of the method: (§1)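 Recombinant human phosphatase, expressed and purified, in 20 mM MOPS pH 7.2 with 50 mM NaCl. Preincubated with inhibitor at various concentrations for 35 min at 37 °C. p-NPP (0.1 M stock) added and reaction run about 30 min, then stopped with 2 M NaOH.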
# [2] = target: T2, Tyrosine-protein phosphatase non-receptor type 9 (Homo sapiens, UniProt P43378); assay: Inhibition of human PTP-MEG2 using p-nitrophenol phosphate as substrate incubated for 35 mins prior to substrate addition measured after 30 mins by spectrophotometry; summary of the method: as §1
# T2 sequence (P43378 whole entry): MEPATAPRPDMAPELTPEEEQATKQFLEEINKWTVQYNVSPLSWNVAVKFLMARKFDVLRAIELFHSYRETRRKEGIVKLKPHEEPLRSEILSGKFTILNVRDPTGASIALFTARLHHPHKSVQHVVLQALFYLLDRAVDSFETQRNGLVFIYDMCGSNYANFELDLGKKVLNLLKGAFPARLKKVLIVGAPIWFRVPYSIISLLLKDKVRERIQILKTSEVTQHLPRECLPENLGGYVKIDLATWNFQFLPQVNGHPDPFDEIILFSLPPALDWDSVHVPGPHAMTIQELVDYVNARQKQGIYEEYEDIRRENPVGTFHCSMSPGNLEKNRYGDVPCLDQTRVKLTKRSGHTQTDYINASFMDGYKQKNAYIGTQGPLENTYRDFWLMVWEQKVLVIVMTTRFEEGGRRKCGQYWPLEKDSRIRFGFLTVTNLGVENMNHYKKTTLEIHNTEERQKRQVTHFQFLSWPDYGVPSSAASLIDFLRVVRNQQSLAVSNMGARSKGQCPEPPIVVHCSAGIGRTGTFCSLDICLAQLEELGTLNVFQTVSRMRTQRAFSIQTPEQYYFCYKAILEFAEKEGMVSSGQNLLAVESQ
# [3] = target: T3, Tyrosine-protein phosphatase non-receptor type 2 (Homo sapiens, UniProt P17706); assay: Inhibition of human TCPTP using p-nitrophenol phosphate as substrate incubated for 35 mins prior to substrate addition measured after 30 mins by spectrophotometry; summary of the method: as §1
# T3 sequence (P17706 whole entry): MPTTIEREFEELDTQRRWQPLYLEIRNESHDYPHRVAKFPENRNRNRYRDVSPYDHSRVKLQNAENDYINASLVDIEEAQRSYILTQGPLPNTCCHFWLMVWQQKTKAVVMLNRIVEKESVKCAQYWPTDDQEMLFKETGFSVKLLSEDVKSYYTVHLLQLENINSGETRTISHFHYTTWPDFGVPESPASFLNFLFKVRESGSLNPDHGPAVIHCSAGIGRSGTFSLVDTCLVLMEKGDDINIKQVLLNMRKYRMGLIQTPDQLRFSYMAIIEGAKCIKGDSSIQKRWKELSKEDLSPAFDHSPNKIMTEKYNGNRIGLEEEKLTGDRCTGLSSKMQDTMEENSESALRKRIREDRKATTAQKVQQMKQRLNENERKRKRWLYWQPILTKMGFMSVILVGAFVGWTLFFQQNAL
# [4] = target: T4, Tyrosine-protein phosphatase non-receptor type 11 (Homo sapiens, UniProt Q06124); assay: Inhibition of human SHP2 using p-nitrophenol phosphate as substrate incubated for 35 mins prior to substrate addition measured after 30 mins by spectrophotometry; summary of the method: as §1
# T4 sequence (Q06124 whole entry): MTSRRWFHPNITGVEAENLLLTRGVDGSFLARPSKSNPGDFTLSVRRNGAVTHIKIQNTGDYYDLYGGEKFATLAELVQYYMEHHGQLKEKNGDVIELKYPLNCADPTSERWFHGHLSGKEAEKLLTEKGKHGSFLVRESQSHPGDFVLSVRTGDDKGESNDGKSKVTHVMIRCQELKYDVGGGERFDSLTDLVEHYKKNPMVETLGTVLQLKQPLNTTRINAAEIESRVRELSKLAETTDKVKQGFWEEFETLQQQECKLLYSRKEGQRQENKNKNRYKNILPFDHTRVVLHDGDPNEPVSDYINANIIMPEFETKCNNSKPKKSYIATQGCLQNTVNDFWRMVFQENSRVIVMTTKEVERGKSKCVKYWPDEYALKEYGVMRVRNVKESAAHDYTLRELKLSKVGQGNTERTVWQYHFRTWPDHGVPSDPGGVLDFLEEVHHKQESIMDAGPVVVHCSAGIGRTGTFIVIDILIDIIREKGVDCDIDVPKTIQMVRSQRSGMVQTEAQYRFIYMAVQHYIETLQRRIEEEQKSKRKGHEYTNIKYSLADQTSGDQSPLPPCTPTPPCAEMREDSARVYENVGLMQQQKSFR
# [5] = target: Tyrosine-protein phosphatase non-receptor type 6 (Homo sapiens, UniProt P29350); assay: Inhibition of human SHP1 using p-nitrophenol phosphate as substrate incubated for 35 mins prior to substrate addition measured after 30 mins by spectrophotometry; summary of the method: as §1
# Sequence of Tyrosine-protein phosphatase non-receptor type 6 (P29350 whole entry): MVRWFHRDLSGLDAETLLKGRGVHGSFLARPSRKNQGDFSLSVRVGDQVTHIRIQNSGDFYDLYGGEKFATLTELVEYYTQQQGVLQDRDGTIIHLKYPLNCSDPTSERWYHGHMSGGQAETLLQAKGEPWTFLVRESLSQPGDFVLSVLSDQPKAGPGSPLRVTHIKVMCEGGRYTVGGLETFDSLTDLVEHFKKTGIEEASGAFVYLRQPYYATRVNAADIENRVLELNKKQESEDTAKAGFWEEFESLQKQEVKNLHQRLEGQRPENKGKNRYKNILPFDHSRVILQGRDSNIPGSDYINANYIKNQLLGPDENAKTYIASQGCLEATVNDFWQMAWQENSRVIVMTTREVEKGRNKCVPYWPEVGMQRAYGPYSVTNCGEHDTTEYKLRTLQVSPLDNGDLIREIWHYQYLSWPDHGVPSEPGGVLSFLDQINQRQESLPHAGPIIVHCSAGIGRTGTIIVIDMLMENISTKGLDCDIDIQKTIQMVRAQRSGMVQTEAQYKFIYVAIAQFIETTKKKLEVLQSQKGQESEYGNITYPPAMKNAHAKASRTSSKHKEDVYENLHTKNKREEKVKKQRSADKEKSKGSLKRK
# [6] = target: T5, Tyrosine-protein phosphatase non-receptor type 1 (Homo sapiens) (UniProt P18031)
# T5 sequence (whole entry): T1 sequence (P18031 whole entry)
# [7] = target: T5, Tyrosine-protein phosphatase non-receptor type 1 (Homo sapiens); remark: listed apart in the source
# HepG2 [8] = assay: Induction of necrosis in human HepG2 cells assessed as necrotic cells at 100 uM after 48 hrs by AnnexinV-FITC/PI flow cytometric analysis; assay type: functional
# Summary of the method: (§2)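 HepG2 cells exposed to 50, 100 or 300 μM for 48 h. Harvested, washed twice in ice-cold 0.85% NaCl, then resuspended in binding buffer with Annexin V-FITC and PI. Stained 15 min in the dark at room temperature and analysed by flow cytometry within 1 h. Viable, early/late apoptotic and necrotic fractions quantified from annexin V binding and PI uptake; mean ± SD, n = 3.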
# MCF7 = assay: Cytotoxicity against human MCF7 cells after 48 hrs by MTT assay; assay type: functional, cell-based
# Summary of the method: (§3)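 HepG2 or MCF7 cells in DMEM with 10% FBS and penicillin/streptomycin, 37 °C, 5% CO2. Plated overnight, then exposed to a range of concentrations for 48 h with DMSO held at 1.0% in samples and control. MTT (5 mg/mL stock) added for 4 h at 37 °C, formazan dissolved in DMSO, OD read at 490 nm. Viability % = T/C × 100, averaged over six wells.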
# HepG2 [9] = assay: Induction of apoptosis in human HepG2 cells at 50 uM after 48 hrs by AnnexinV-FITC/PI flow cytometric analysis; assay type: functional, cell-based; summary of the method: as §2
# [10] = target: T5, Tyrosine-protein phosphatase non-receptor type 1 (Homo sapiens); remark: listed apart in the source
# HepG2 [11] = assay: Induction of necrosis in human HepG2 cells assessed as necrotic cells at 300 uM after 48 hrs by AnnexinV-FITC/PI flow cytometric analysis; assay type: functional
# Summary of the method: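 HepG2 cells grown in DMEM with 10% FBS and penicillin/streptomycin at 37 °C under 5% CO2, then exposed for 48 h to three concentrations (50, 100, 300). Cells were washed twice in ice-cold 0.85% NaCl and stained with annexin V-FITC and PI in binding buffer for 15 min in the dark at room temperature. Flow cytometry within 1 h sorted necrotic cells by annexin V binding and PI uptake; mean ± SD, n = 3.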
# HepG2 [12] = assay: Induction of apoptosis in human HepG2 cells assessed as apoptotic cells at 100 uM after 48 hrs by AnnexinV-FITC/PI flow cytometric analysis; assay type: functional; summary of the method: as §2
# HepG2 [13] = assay: Cytotoxicity against human HepG2 cells after 48 hrs by MTT assay; assay type: functional, cell-based; summary of the method: as §3
# HepG2 [14] = assay: Induction of apoptosis in human HepG2 cells assessed as apoptotic cells at 300 uM after 48 hrs by AnnexinV-FITC/PI flow cytometric analysis; assay type: functional; summary of the method: as §2
# [15] = target: T6, Tyrosine-protein phosphatase non-receptor type 9 (Homo sapiens) (UniProt P43378)
# T6 sequence (whole entry): T2 sequence (P43378 whole entry)
SMILES,IC50 [1],IC50 [2],IC50 [3],IC50 [4],IC50 [5],Kic [6],Ka [7],Ka [10],Kic [15],Activity (HepG2 [8]),Activity (MCF7),Activity (HepG2 [9]),Activity (HepG2 [11]),Activity (HepG2 [12]),Activity (HepG2 [13]),Activity (HepG2 [14])
CCOP(=O)(O)C(N[C@H](C(=O)O)[C@@H](C)O)c1ccccc1O (some centres not stated),> 10 mM,> 10 mM,> 10 mM,> 10 mM,> 10 mM,–,–,–,–,–,–,–,–,–,–,–
CCOP(=O)(O)C(N[C@@H](C)C(=O)O)c1ccccc1O (some centres not stated),> 10 mM,> 10 mM,> 10 mM,> 10 mM,> 10 mM,–,–,–,–,–,–,–,–,–,–,–
CCOP(=O)(O)C(N[C@@H](Cc1c[nH]c2ccccc12)C(=O)O)c1ccccc1O (some centres not stated),> 10 mM,> 10 mM,> 10 mM,> 10 mM,> 10 mM,–,–,–,–,–,–,–,–,–,–,–
CCOP(=O)(O)C(NCC(=O)O)c1ccccc1O (configuration not stated),> 10 mM,> 10 mM,> 10 mM,> 10 mM,> 10 mM,–,–,–,–,–,–,–,–,–,–,–
CCOP(=O)(O)C(NCCCCCCNC(c1ccccc1O)P(=O)(O)OCC)c1ccccc1O (configuration not stated),> 10 mM,> 10 mM,> 10 mM,> 10 mM,> 10 mM,–,–,–,–,–,–,–,–,–,–,–
CCOP(=O)(O)C(N[C@@H](Cc1ccc(O)cc1)C(=O)O)c1ccccc1O (some centres not stated),> 10 mM,> 10 mM,> 10 mM,> 10 mM,> 10 mM,–,–,–,–,–,–,–,–,–,–,–
CCOP(=O)(O)C(NCCCNC(c1ccccc1O)P(=O)(O)OCC)c1ccccc1O (configuration not stated),> 10 mM,> 10 mM,> 10 mM,> 10 mM,> 10 mM,–,–,–,–,–,–,–,–,–,–,–
CCOP(=O)(O)C(N[C@@H](CS)C(=O)O)c1ccccc1O (some centres not stated),> 10 mM,> 10 mM,> 10 mM,> 10 mM,> 10 mM,–,–,–,–,–,–,–,–,–,–,–
CCOP(=O)(O)C(NCCNC(c1ccccc1O)P(=O)(O)OCC)c1ccccc1O (configuration not stated),> 10 mM,> 10 mM,> 10 mM,> 10 mM,> 10 mM,–,–,–,–,–,–,–,–,–,–,–

# The next lines start with results.
IC50 [1],IC50 [2],IC50 [3],IC50 [4],IC50 [5],Kic [6],Ka [7],Ka [10],Kic [15],SMILES,Activity (HepG2 [8]),Activity (MCF7),Activity (HepG2 [9]),Activity (HepG2 [11]),Activity (HepG2 [12]),Activity (HepG2 [13]),Activity (HepG2 [14])
> 10 mM,> 10 mM,> 10 mM,> 10 mM,> 10 mM,–,–,–,–,CCOP(=O)(O)C(N[C@@H](Cc1ccccc1)C(=O)O)c1ccccc1O (some centres not stated),–,–,–,–,–,–,–
0.334 mM,> 10 mM,0.178 mM,0.21 mM,0.167 mM,–,–,–,–,CCOP(=O)(O)C(N[C@@H](Cc1cnc[nH]1)C(=O)O)c1ccccc1O (some centres not stated),–,–,–,–,–,–,–
0.0917 mM,0.173 mM,0.0511 mM,> 10 mM,> 10 mM,96.3 µM,–,–,–,CCOP(=O)(OCC)[C@H](Nc1ccc(Br)cc1)c1ccccc1O,–,–,–,–,–,–,–
0.00664 mM,0.16 mM,0.0144 mM,> 10 mM,> 10 mM,4.4 µM,2.27 ×10⁵ /M,2.23 ×10⁵ /M,–,O=P(O)(O)[C@H](Nc1ccc(O)cc1)c1ccccc1O,1.9%,Dose-dependent effect,inactive,22.7%,7.2%,Dose-dependent effect,69.7%
0.135 mM,0.0686 mM,0.123 mM,0.191 mM,0.129 mM,–,–,–,102 µM,CCOP(=O)(O)C(N[C@@H](CO)C(=O)O)c1ccccc1O (some centres not stated),–,–,–,–,–,–,–
0.217 mM,0.291 mM,0.239 mM,> 10 mM,> 10 mM,–,–,–,–,CCOP(=O)(OCC)[C@H](Nc1ccc([N+](=O)[O-])cc1)c1ccccc1O,–,–,–,–,–,–,–
0.137 mM,0.146 mM,0.178 mM,> 10 mM,> 10 mM,–,–,–,–,CCOP(=O)(OCC)[C@H](Nc1ccccc1Cl)c1ccccc1O,–,–,–,–,–,–,–
0.373 mM,0.347 mM,0.627 mM,> 10 mM,> 10 mM,–,–,–,–,CCOP(=O)(OCC)[C@H](Nc1ccc(Cl)cc1)c1ccccc1O,–,–,–,–,–,–,–
